We go through twelve compounds from ChEMBL document CHEMBL1122956, “Artificial siderophores. 1. Synthesis and microbial iron transport capabilities” (1985).

Bounds are passed on as bounds.

Assay [1] concerns Escherichia coli. In words: Ability to support the growth of Escherichia coli strain BNV3040 from 50&500 uM stock solution was determined in growth response assay. In kind it is functional. In outline:
(§1)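 Disc growth-promotion assay on Escherichia coli K12 strains. Each strain was seeded in a soft nutrient agar overlay on nutrient agar plates. The overlay contained 0.1 mM deferriferrichrome A to make the plates iron deficient. Filter paper discs were each loaded with 10 μL of a 50–500 μM aqueous siderophore solution, with hydroxamate content checked by the ferric perchlorate reagent at 480 nm. Plates were incubated at 37 °C, and the diameter of the growth zone was scored at 12 and 24 h.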

Assay [2] relates to Escherichia coli. In words: Ability to support the growth of Escherichia coli strain RW 193 from 50&500 uM stock solution was determined in growth response assay. In kind it is functional. In outline:
as §1

The subject of assay [3] is Escherichia coli. In words: Ability to support the growth of Escherichia coli strain BN3300 from 50&500 uM stock solution was determined in growth response assay; No growth around disc. In kind it is functional, organism-based. In outline: as §1
In assay [4] the test system is Escherichia coli. In words: Ability to support the growth of Escherichia coli strain RWB7 from 50&500 uM stock solution was determined in growth response assay; No growth around disc. In kind it is functional, organism-based. In outline:
as §1

The subject of assay [5] is Escherichia coli. In words: Ability to support the growth of Escherichia coli strain AN193 from 50&500 uM stock solution was determined in growth response assay; No growth around disc. In kind it is functional, organism-based. In outline: as §1
Assay [6] relates to Escherichia coli. In words: Ability to support the growth of Escherichia coli strain BN3300 from 50 uM stock solution was determined in growth response assay; No growth around disc. In kind it is functional, organism-based. In outline: as §1
Assay [7] has as its system Escherichia coli. In words: Ability to support the growth of Escherichia coli strain RWB7 from 50 uM stock solution was determined in growth response assay; No growth around disc. In kind it is functional, organism-based. In outline:
as §1

Assay [8] concerns Escherichia coli. In words: Ability to support the growth of Escherichia coli strain AN193 from 50 uM stock solution was determined in growth response assay; No growth around disc. In kind it is functional, organism-based. Summed up:
as §1

For assay [9], the system named is Escherichia coli. In words: Ability to support the growth of Escherichia coli strain BNV3040 from 50 uM stock solution was determined in growth response assay. The class given is functional. Summed up: as §1
Assay [10] deals with Escherichia coli. In words: Ability to support the growth of Escherichia coli strain RW 193 from 50 uM stock solution was determined in growth response assay. The class given is functional. Summed up: as §1
For assay [11], the system named is Escherichia coli. In words: Ability to support the growth of Escherichia coli strain AN193 from 50 uM stock solution was determined in growth response assay. In kind it is functional. In outline:
as §1

In assay [12] the test system is Escherichia coli. In words: Ability to support the growth of Escherichia coli strain RWV193 from 50 uM stock solution was determined in growth response assay. The class given is functional. In outline: as §1
Assay [13] concerns Escherichia coli. In words: Ability to support the growth of Escherichia coli strain RWV193 from 100 uM stock solution was determined in growth response assay. In kind it is functional. In outline: as §1
Assay [14] concerns Escherichia coli. In words: Ability to support the growth of Escherichia coli strain AN193 from 100 uM stock solution was determined in growth response assay; No growth around disc. The class given is functional, organism-based. Summed up:
as §1

Assay [15] has as its system Escherichia coli. In words: Ability to support the growth of Escherichia coli strain BN3300 from 100 uM stock solution was determined in growth response assay; No growth around disc. In kind it is functional, organism-based. Summed up: as §1
Assay [16] concerns Escherichia coli. In words: Ability to support the growth of Escherichia coli strain RWB7 from 100 uM stock solution was determined in growth response assay; No growth around disc. The class given is functional, organism-based. Summed up:
as §1

The test system of assay [17] is Escherichia coli. In words: Ability to support the growth of Escherichia coli strain BNV3040 from 200 uM stock solution was determined in growth response assay. The class given is functional. In outline: as §1
The subject of assay [18] is Escherichia coli. In words: Ability to support the growth of Escherichia coli strain BN3300 from 200 uM stock solution was determined in growth response assay; No growth around disc. The class given is functional, organism-based. In outline:
as §1

In assay [19] the test system is Escherichia coli. In words: Ability to support the growth of Escherichia coli strain RWB7 from 200 uM stock solution was determined in growth response assay; No growth around disc. The class given is functional, organism-based. In outline:
as §1

Assay [20] deals with Escherichia coli. In words: Ability to support the growth of Escherichia coli strain RWV193 from 200 uM stock solution was determined in growth response assay. The class given is functional. Summed up:
as §1

Assay [21] concerns Escherichia coli. In words: Ability to support the growth of Escherichia coli strain BNV3040 from 134 uM stock solution was determined in growth response assay. In kind it is functional. Summed up: as §1
Assay [22] concerns Escherichia coli. In words: Ability to support the growth of Escherichia coli strain RW 193 from 134 uM stock solution was determined in growth response assay. The class given is functional. In outline: as §1
For assay [23], the system named is Escherichia coli. In words: Ability to support the growth of Escherichia coli strain BN3300 from 134 uM stock solution was determined in growth response assay; No growth around disc. In kind it is functional, organism-based. In outline:
as §1

The subject of assay [24] is Escherichia coli. In words: Ability to support the growth of Escherichia coli strain RWB7 from 134 uM stock solution was determined in growth response assay; No growth around disc. In kind it is functional, organism-based. In outline:
as §1

The subject of assay [25] is Escherichia coli. In words: Ability to support the growth of Escherichia coli strain AN193 from 134 uM stock solution was determined in growth response assay; No growth around disc. The class given is functional, organism-based. Summed up:
as §1

For assay [26], the system named is Escherichia coli. In words: Ability to support the growth of Escherichia coli strain BN3300 from […] was determined in growth response assay. In kind it is functional. Summed up: as §1
For assay [27], the system named is Escherichia coli. In words: Ability to support the growth of Escherichia coli strain BNV3040 from 380 uM stock solution was determined in growth response assay; No growth around disc. The class given is functional, organism-based. In outline:
as §1

The test system of assay [28] is Escherichia coli. In words: Ability to support the growth of Escherichia coli strain RW 193 from 380 uM stock solution was determined in growth response assay; No growth around disc. In kind it is functional, organism-based. Summed up:
as §1

The subject of assay [29] is Escherichia coli. In words: Ability to support the growth of Escherichia coli strain BN3300 from uM stock solution was determined in growth response assay; No growth around disc. The class given is functional, organism-based. In outline: as §1
Assay [30] deals with Escherichia coli. In words: Ability to support the growth of Escherichia coli strain RWB7 from 380 uM stock solution was determined in growth response assay; No growth around disc. The class given is functional, organism-based. Summed up: as §1
For assay [31], the system named is Escherichia coli. In words: Ability to support the growth of Escherichia coli strain AN193 from 380 uM stock solution was determined in growth response assay; No growth around disc. The class given is functional, organism-based. Summed up:
as §1

The subject of assay [32] is Escherichia coli. In words: Ability to support the growth of Escherichia coli strain RWV193 from 380 uM stock solution was determined in growth response assay; No growth around disc. The class given is functional, organism-based. In outline:
as §1

For assay [33], the system named is Escherichia coli. In words: Ability to support the growth of Escherichia coli strain RW 193 from 130 uM stock solution was determined in growth response assay; No growth around disc. The class given is functional, organism-based. Summed up: as §1
Assay [34] relates to Escherichia coli. In words: Ability to support the growth of Escherichia coli strain BNV3040 from 130 uM stock solution was determined in growth response assay; No growth around disc. The class given is functional, organism-based. In outline:
as §1

The subject of assay [35] is Escherichia coli. In words: Ability to support the growth of Escherichia coli strain BN3300 from 130 uM stock solution was determined in growth response assay; No growth around disc. In kind it is functional, organism-based. In outline: as §1
Assay [36] deals with Escherichia coli. In words: Ability to support the growth of Escherichia coli strain RWB7 from 130 uM stock solution was determined in growth response assay; No growth around disc. The class given is functional, organism-based. In outline:
as §1

The subject of assay [37] is Escherichia coli. In words: Ability to support the growth of Escherichia coli strain RWV193 from 130 uM stock solution was determined in growth response assay; No growth around disc. The class given is functional, organism-based. Summed up:
as §1

The test system of assay [38] is Escherichia coli. In words: Ability to support the growth of Escherichia coli strain AN193 from 130 uM stock solution was determined in growth response assay; No growth around disc. The class given is functional, organism-based. In outline:
as §1

For `CN(O)C(=O)CCCCCNC(=O)CC(CC(=O)NCCCCCC(=O)N(C)O)C(=O)NCCCCCC(=O)N(C)O`, the Inhibitory diameter is 25 mm in the assay on Escherichia coli [1], “Not toxic” with Escherichia coli [3], “Not toxic” in the assay on Escherichia coli [4] and “Not toxic” with Escherichia coli [5]. In the assay with Escherichia coli [2], this compound gave a growth zone diameter of 25 mm.
With FERRICHROME, the Inhibitory diameter result in the assay with Escherichia coli [6], in the assay on Escherichia coli [7] and in the assay on Escherichia coli [8] was “Not toxic” in each case.
As to `CC(=O)N(O)CCCCCNC(=O)CC(O)(CC(=O)NCCCCCN(O)C(C)=O)C(=O)O` [ARTHROBACTIN], the growth zone diameter in the assay on Escherichia coli [9], with Escherichia coli [11] and in the assay on Escherichia coli [12] was less than 10 mm in each case. Also, the values for the Inhibitory diameter result in the assay on Escherichia coli [6], with Escherichia coli [10] and with Escherichia coli [7] were “Not toxic”, less than 10 mm and “Not toxic”, respectively.
On to `CC(=O)N(O)CCCCCNC(=O)c1cccc(C(=O)NCCCCCN(O)C(C)=O)n1`, for which the Inhibitory diameter with Escherichia coli [13] is 25 mm; with Escherichia coli [14], “Not toxic”; with Escherichia coli [15], “Not toxic”; in the assay with Escherichia coli [16] it was “Not toxic”.
As for `CC(=O)N(O)CCCNC(=O)CC(O)(CC(=O)NCCCN(O)C(C)=O)C(=O)O` [SCHIZOKINEN], the growth zone diameter with Escherichia coli [17] and in the assay with Escherichia coli [20] was 25 mm each time. For the same compound, the Inhibitory diameter result in the assay with Escherichia coli [18] and in the assay on Escherichia coli [19] was “Not toxic” each time.
For the compound `CC(=O)N(O)CCCNC(=O)CN(CC(=O)NCCCN(O)C(C)=O)CC(=O)NCCCN(O)C(C)=O`, the Inhibitory diameter in the assay with Escherichia coli [21] is 25 mm; in the assay on Escherichia coli [23], “Not toxic”; in the assay on Escherichia coli [24], “Not toxic”; in the assay with Escherichia coli [25] it was “Not toxic”. This compound also came in with a growth zone diameter in the assay on Escherichia coli [22] of 25 mm.
`O=C(N[C@H]1COC(=O)[C@@H](NC(=O)c2cccc(O)c2O)COC(=O)[C@@H](NC(=O)c2cccc(O)c2O)COC1=O)c1cccc(O)c1O` [ENTEROBACTIN] came in with a growth zone diameter with Escherichia coli [26] of 25 mm.
For the compound `CC(=O)N(O)CCCNC(=O)c1cc(C(=O)NCCCN(O)C(C)=O)cc(C(=O)NCCCN(O)C(C)=O)c1`, the Inhibitory diameter result in the assay with Escherichia coli [27], with Escherichia coli [28], in the assay with Escherichia coli [29], in the assay with Escherichia coli [30], in the assay with Escherichia coli [31] and with Escherichia coli [32] was “Not toxic” in each case.
In the case of `CC(=O)N(O)CCCCCNC(=O)c1cc(C(=O)NCCCCCN(O)C(C)=O)cc(C(=O)NCCCCCN(O)C(C)=O)c1`, the Inhibitory diameter entry with Escherichia coli [33], with Escherichia coli [34], in the assay with Escherichia coli [35], with Escherichia coli [36], in the assay on Escherichia coli [37] and in the assay on Escherichia coli [38] was “Not toxic” throughout.
In the case of `CC(=O)N(O)CCCNC(=O)CC(CC(=O)NCCCN(O)C(C)=O)C(=O)NCCCN(O)C(C)=O`, the Inhibitory diameter in the assay on Escherichia coli [13] was 25 mm; with Escherichia coli [14], “Not toxic”; with Escherichia coli [15], “Not toxic”; in the assay on Escherichia coli [16], “Not toxic”.
Consider `CC(=O)N(O)CCCC1NC(=O)C(CCCN(O)C(C)=O)NC1=O` (centres undefined), for which the growth zone diameter in the assay with Escherichia coli [9], in the assay with Escherichia coli [11] and with Escherichia coli [12] was 25 mm throughout. For the same compound, the results for the Inhibitory diameter entry with Escherichia coli [6], in the assay with Escherichia coli [10] and in the assay with Escherichia coli [7] were “Not toxic”, 25 mm and “Not toxic”, respectively.
Regarding `CC(=O)N(O)CCCNC(=O)c1cccc(C(=O)NCCCN(O)C(C)=O)n1`, the Inhibitory diameter in the assay with Escherichia coli [13] is 25 mm; in the assay with Escherichia coli [14], “Not toxic”; with Escherichia coli [15], “Not toxic”; in the assay with Escherichia coli [16], “Not toxic”.
